# Screens as filed in PubChem.
# IDH1 mut inh – inhibitors of human IDH1 R132H; O75874; IDH1 R132H reductase, diaphorase/resazurin fluorescence, 60 min; inhibition, % at 10 µM; hit rate 0.18% among 70,000; AID 624101; in the data active means inhibition above about 34%; inconclusive means no clear call, values can overlap the other calls; inactive means below about 11%;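 further: 0% = DMSO and 100% = no enzyme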
# T cruzi growth-1 – T. cruzi proliferation inhibition; T. cruzi beta-gal in NIH3T3, GalScreen luminescence, 90 h; inhibition, % at 8.34 µM; hit rate 5.9% among 77,000; AID 624255;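 active means mean inhibition above about 93%, with at least 55% of replicates each passing it, limit read from the data, passing the limit was not always enough; inconclusive means only one of those two conditions holds; inactive means neither condition holds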
# Pf Dd2 growth – P. falciparum Dd2 growth inhibition. hit rate 2.3% among 94,000. SYBR Green, 72 h; stronger effect = lower value. activity change, % at 10 µM; in the data active means activity change below about -80%; inconclusive means no clear call, values can overlap the other calls
# GASC1 inh – KDM4C (human) demethylase inhibition. Q9H3R0. AID 720574. hit rate 0.15% among 96,000. inhibition, % at 12.5 µM. GST-KDM4C 2-372, H3K9me3 peptide, LANCE TR-FRET;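 active means mean replicate inhibition above about 25%, with at least 55% of replicates also reaching it, limit read from the data, passing the limit was not always enough; inconclusive means only one of those two conditions met; inactive means neither condition met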
# Target sequence (Q9H3R0 2-372 limits assumed): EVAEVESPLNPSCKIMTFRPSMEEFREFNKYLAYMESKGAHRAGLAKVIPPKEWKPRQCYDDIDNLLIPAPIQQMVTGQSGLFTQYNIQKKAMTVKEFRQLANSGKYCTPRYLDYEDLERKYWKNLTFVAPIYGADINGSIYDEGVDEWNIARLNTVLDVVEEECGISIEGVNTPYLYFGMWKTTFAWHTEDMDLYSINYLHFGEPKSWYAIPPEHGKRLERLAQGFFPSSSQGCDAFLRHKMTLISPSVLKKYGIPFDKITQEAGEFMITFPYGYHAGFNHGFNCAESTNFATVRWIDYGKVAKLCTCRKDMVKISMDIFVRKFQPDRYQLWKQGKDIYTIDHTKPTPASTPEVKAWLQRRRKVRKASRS
#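 Compound: one test concentration per compound; Material: GST-GASC-1 enzyme fragment 2-372; Amount: GASC-1 enzyme at 10 nM final in reaction; Also added: H3K9me3 peptide substrate, Fe(II), 2-oxoglutarate; Technique: LANCE TR-FRET; Times: 30 min demethylation and 1 h detection at room temperature.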
# T cruzi growth-2 – blocks T. cruzi growth in NIH3T3 host cells; shares compounds with T cruzi growth-1; T. cruzi beta-gal in NIH3T3, GalScreen luminescence, 90 h; inhibition, % at 8.35 µM; hit rate 72% among 5,600;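 active means mean replicate inhibition above about 95% and at least 55% of replicates individually reaching it, limit read from the data; inconclusive means only one of the two criteria is met; inactive means neither criterion is met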
# T cruzi growth-3 – Trypanosoma cruzi proliferation inhibition; shares compounds with T cruzi growth-1; T. cruzi beta-gal in NIH3T3, GalScreen luminescence, 90 h; inhibition, % at 2.09 µM; hit rate 21% among 5,600; AID 651740;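 active means mean inhibition above about 95%, with at least 55% of replicates also reaching it, limit read from the data; inconclusive means meets just one of the two conditions; inactive means meets neither condition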;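 further: plate controls were neutral control median for no effect and positive control median for full effect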
# NIH3T3 tox – cytotoxicity in mouse NIH/3T3 fibroblasts. shares compounds with T cruzi growth-1. hit rate 14% among 5,600. cytotoxicity (signal decrease), % at 8.35 µM. NIH/3T3 viability, CellTiter-Glo ATP luminescence, 90 h;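 active means mean signal decrease across replicates above about 35% based on untreated-well scatter, with enough replicates individually passing, limit read from the data; inconclusive means no rule stated though some were filed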;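 further: 0% = median of neutral control wells and 100% = median of positive control wells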
# 3T3 cytotox 2 – NIH/3T3 (mouse) viability loss | inhibition, % at 24.9 µM | shares compounds with T cruzi growth-1 | hit rate 56% among 5,600 | NIH/3T3 viability, CellTiter-Glo ATP luminescence, 90 h;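 active means mean loss of cell viability signal at or above a set limit, and enough replicates individually reaching it; inconclusive means meets only the mean limit or only the replicate share; inactive means meets neither condition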;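 further: 0% = median of neutral control wells and 100% = median of positive control wells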
# * hit, by the source's call; u = inconclusive; x = no result given. This is a sample that favours compounds with a hit; in the whole collection about 5.8% have one here.
SMILES,IDH1 mut inh,T cruzi growth-1,Pf Dd2 growth,GASC1 inh,T cruzi growth-2,T cruzi growth-3,NIH3T3 tox,3T3 cytotox 2
O=C(NC[C@@H]1CC[C@@H]2[C@@H](CN2C(=O)NC2CCCC2)O1)c1ccc2c(c1)OCO2,x,x,18.9,x,x,x,x,x
COc1ccc(CN(C)C[C@H]2OCCCC[C@@H](C)Oc3ccc(NC(=O)Nc4ccc5c(c4)OCO5)cc3C(=O)N([C@H](C)CO)C[C@H]2C)cc1,x,106.4*,-70.9,-0.2,106.3*,82.7,0.5,63.7*
COc1ccc(CN(C)C[C@H]2OCCCC[C@H](C)Oc3ccc(NC(=O)Nc4ccc5c(c4)OCO5)cc3C(=O)N([C@@H](C)CO)C[C@@H]2C)cc1,-0.1,105.5*,-50.6,1.8,101.0*,81.1,24.7,104.4*
C[C@@H]1CCCCO[C@H](CN(C)C(=O)Nc2ccc3c(c2)OCO3)[C@H](C)CN([C@@H](C)CO)C(=O)c2cc(NC(=O)Cc3ccccc3)ccc2O1,15.8,u,-74.4,13.4,u,44.6,-13.9,-17.7
O=C(Nc1ccccc1)N1CCCCN2[C@H](CO)[C@@H](c3ccc(-c4ccccc4F)cc3)[C@@H]2C1,x,88.2,10.6,-2.4,x,x,x,x
CC(C)(C)C(=O)CSc1nnc(-c2ccncc2)n1-c1ccc(Br)cc1,-0.1,x,x,x,x,x,x,x
C[C@@H]1CN([C@H](C)CO)S(=O)(=O)c2ccc(C#CCN(C)C)cc2O[C@H]1CN(C)Cc1ccc(F)cc1,-3.8,115.5*,-69.8,15.5,u,91.0,56.9*,107.4*
CO[C@H](CN(C)C(=O)Nc1ccc(C(F)(F)F)cc1)[C@H](C)CN(Cc1ccccc1Cl)[C@@H](C)CO,-0.2,114.0*,-48.0,-0.4,101.1*,99.7*,50.0*,104.2*
C[C@H](CO)N1C[C@H](C)[C@H](CN(C)C(=O)c2ccccc2)Oc2cc(/C=C/c3ccccc3)ccc2S1(=O)=O,-0.3,126.6*,-77.7,x,100.7*,77.7,24.4,14.2
Cc1ccc(-c2ccc3c(c2)O[C@H](CN(C)C(=O)C2CCC2)[C@H](C)CN([C@@H](C)CO)S3(=O)=O)cc1,x,120.8*,-50.4,2.5,83.3,73.2,41.0*,77.5*
C[C@@H]1CN([C@H](C)CO)C(=O)c2cc(NC(=O)Nc3ccc(F)cc3)ccc2O[C@@H](C)CCCCO[C@H]1CN(C)C(=O)Nc1ccc(C(F)(F)F)cc1,7.2,82.8,-35.3,0.1,x,x,x,x
C[C@@H]1CN([C@@H](C)CO)C(=O)c2cc(NS(=O)(=O)c3ccc(Cl)cc3)ccc2O[C@@H](C)CCCCO[C@H]1CN(C)Cc1ccncc1,x,u,-7.0,2.5,101.8*,37.6,-11.5,16.3
COC(=O)[C@@H](O)[C@H]1[C@@]2(C)C[C@]3(O)C4[C@@H](O[C@]56CC(=O)O[C@@H](c7ccoc7)[C@@]5(C)CCC([C@]46O)[C@]13C)[C@H]2O (stereo partly drawn),0.1,x,x,x,x,x,x,x
O=C(C[C@@H]1CC[C@@H]2[C@H](COC[C@@H](O)CN2C(=O)Nc2ccc(Cl)c(Cl)c2)O1)NCc1ccncc1,x,127.2*,-7.9,9.8,74.1,-7.6,4.0,u
COc1ccc(NC(=O)CNC(=O)c2ccc(F)cc2)cc1,0.5,x,x,x,x,x,x,x
COc1ccc(NC(=O)Nc2ccc3c(c2)C(=O)N([C@@H](C)CO)C[C@H](C)[C@@H](CN(C)C(=O)Nc2ccc(C(F)(F)F)cc2)OCCCC[C@H](C)O3)cc1,x,u,-82.1*,0.7,107.2*,110.4*,16.0,13.4
CCCC#Cc1ccc2c(c1)O[C@@H](CN(C)C(=O)Nc1ccc(OC)cc1)[C@@H](C)CN([C@H](C)CO)S2(=O)=O,x,104.5*,-68.4,-0.6,111.9*,49.8,1.3,31.2
COc1ccccc1S(=O)(=O)N(C)C[C@H]1Oc2cc(/C=C/c3ccccc3)ccc2S(=O)(=O)N([C@H](C)CO)C[C@@H]1C,-0.3,131.2*,-87.9*,37.5*,106.3*,97.1*,18.1,25.5*
CC(C)CC#Cc1ccc([C@H]2[C@@H](CO)N3CCCCN(C(=O)Nc4ccccc4)C[C@@H]23)cc1,x,105.8*,-3.7,-1.1,98.3*,102.9*,20.6,86.6*
C[C@@H]1CN([C@@H](C)CO)S(=O)(=O)c2ccc(C#CC3CC3)cc2O[C@H]1CN(C)C(=O)Nc1cc(F)ccc1F,x,104.0*,-36.6,0.4,106.1*,70.5,37.7*,32.5*
O=C(CCCCCC(=O)N/N=C/c1c(F)c(F)c(F)c(F)c1F)NO,0.5,x,x,x,x,x,x,x
COc1ccc(-c2ccccc2[C@H]2[C@@H](CO)N(C(=O)C3CCCCC3)[C@H]2C#N)cc1,x,x,9.6,-0.2,x,x,x,x
Cc1ccccc1S(=O)(=O)N1CC[C@@H]2[C@H](CO)N(C)c3ccc(Br)cc3[C@@H]21,x,131.0*,-4.7,-0.3,106.8*,37.5,10.6,71.8*
O=C(O)c1ccc(C(Nc2ccccn2)c2cc(Cl)c3cccnc3c2O)cc1 (stereo not drawn),0.2,x,x,x,x,x,x,x
CC(=O)N1CCCCN2[C@H](C1)[C@@H](c1ccc(C#Cc3ccccc3F)cc1)[C@@H]2CO,x,111.8*,-21.2,0.3,u,27.8,29.8,106.1*
SMILES,IDH1 mut inh,T cruzi growth-1,Pf Dd2 growth,GASC1 inh,T cruzi growth-2,T cruzi growth-3,NIH3T3 tox,3T3 cytotox 2
Cc1cc(C)c(NC(=O)C(C)N(c2ccc(Oc3ccccc3)cc2)S(C)(=O)=O)c(C)c1 (stereo not drawn),-0.3,x,x,x,x,x,x,x
C[C@H](CO)N1C[C@H](C)[C@H](CN(C)C(=O)C2CC2)Oc2cc(-c3ccccc3F)ccc2S1(=O)=O,-0.5,108.8*,-58.0,-1.4,69.8,16.4,14.7,64.5*
CN1c2ccc(-c3ccc(F)cc3)cc2[C@@H]2[C@@H](CCN2C(=O)C2CCOCC2)[C@H]1CO,x,104.9*,0.8,0.3,104.7*,94.0,-7.8,11.8
Cc1ccc(-c2nc3cc(NC(=O)COc4ccccc4[N+](=O)[O-])ccc3o2)cc1,-0.2,x,x,x,x,x,x,x
COc1ccc(NC(=O)N(C)C[C@@H]2Oc3cc(C#CCC(C)C)ccc3S(=O)(=O)N([C@H](C)CO)C[C@@H]2C)cc1,-10.5,104.2*,-66.3,-3.8,100.7*,91.9,27.4,63.5*
COc1ccccc1CNC(=O)C[C@H]1CC[C@H]2[C@@H](COC[C@@H](O)CN2Cc2ccccc2)O1,x,x,12.3,0.1,x,x,x,x
